In ChEMBL document CHEMBL4834402, “Discovery of TAK-981, a First-in-Class Inhibitor of SUMO-Activating Enzyme for the Treatment of Cancer” (J Med Chem, 2021):
Each block holds one compound with its values, some of them ahead of it. Activity calls are given as the source filed them. The calls are words filed in the database; no cut-off is given here.

Experiments:
[1] = AUC in rat plasma at 10 mg/kg, po; assay type: ADME, organism-based; design: dose 10 mg/kg
[2] = Clearance in rat plasma at 1 mg/kg, iv; assay type: ADME, organism-based; conditions: in vivo
[3] = test system: HCT-116; experiment: Cytotoxicity against human HCT116 cells assessed as reduction in cell viability after 72 hrs by CellTiter-Glo luminescent assay; assay type: functional, cell-based; conditions: HCT-116, 72 h
[4] = test system: HCT-116; experiment: Antitumor activity against human HCT116 cells xenografted in sc dosed NCr nude mouse assessed as tumor growth inhibition administered twice per day for 21 days by vernier caliper method; assay type: functional, organism-based; conditions: dose 150.0 mg/kg, time 21.0 day
How it was run: (§1)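 Female NCr nude mice with HCT-116 tumors, n = 10/arm, dosed subcutaneously until Day 21. Schedules were BID x21 (days 1–21) or BID BIW (days 1, 4, 8, 11, 15, 18, 21).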

[5] = test system: HCT-116; experiment: Antitumor activity against human HCT116 cells xenografted in sc dosed NCr nude mouse assessed as tumor growth inhibition administered on day 1, 4, 8, 11, 15, 18 and 21 by vernier caliper method; assay type: functional, organism-based; conditions: dose 200.0 mg/kg, time 21.0 day; how it was run: as §1
[6] = test system: OCI-Ly10; experiment: Cytotoxicity against human OCI-LY10 cells assessed as reduction in cell viability after 72 hrs by CellTiter-Glo luminescent assay; assay type: functional, cell-based; conditions: OCI-Ly10, 72 h
[7] = Oral bioavailability in rat blood at 10 mg/kg; assay type: ADME, organism-based
[8] = Oral bioavailability in rat plasma at 10 mg/kg; assay type: ADME, organism-based
[9] = Dissociation constant , pKa of the compound; assay type: physicochemical
[10] = molecular target: T1, NEDD8 activating enzyme (Homo sapiens, UniProt Q8TBC4); experiment: Inhibition of recombinant NAE (unknown origin) in presence of ATP at Km concentration by HTRF assay; assay type: protein-complex assay
T1 sequence (Q8TBC4 whole entry): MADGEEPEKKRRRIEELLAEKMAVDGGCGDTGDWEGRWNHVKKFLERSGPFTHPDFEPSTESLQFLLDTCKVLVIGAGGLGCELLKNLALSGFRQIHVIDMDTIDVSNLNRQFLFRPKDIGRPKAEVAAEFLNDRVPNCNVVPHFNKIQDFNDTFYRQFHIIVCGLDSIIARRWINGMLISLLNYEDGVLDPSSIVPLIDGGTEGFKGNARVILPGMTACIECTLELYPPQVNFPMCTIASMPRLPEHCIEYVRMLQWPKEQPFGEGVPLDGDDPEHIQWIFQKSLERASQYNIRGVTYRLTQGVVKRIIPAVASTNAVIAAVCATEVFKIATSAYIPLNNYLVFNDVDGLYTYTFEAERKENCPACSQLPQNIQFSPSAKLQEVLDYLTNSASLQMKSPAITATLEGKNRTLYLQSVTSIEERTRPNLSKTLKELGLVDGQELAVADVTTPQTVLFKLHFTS
T1 sequence (Q13564 whole entry): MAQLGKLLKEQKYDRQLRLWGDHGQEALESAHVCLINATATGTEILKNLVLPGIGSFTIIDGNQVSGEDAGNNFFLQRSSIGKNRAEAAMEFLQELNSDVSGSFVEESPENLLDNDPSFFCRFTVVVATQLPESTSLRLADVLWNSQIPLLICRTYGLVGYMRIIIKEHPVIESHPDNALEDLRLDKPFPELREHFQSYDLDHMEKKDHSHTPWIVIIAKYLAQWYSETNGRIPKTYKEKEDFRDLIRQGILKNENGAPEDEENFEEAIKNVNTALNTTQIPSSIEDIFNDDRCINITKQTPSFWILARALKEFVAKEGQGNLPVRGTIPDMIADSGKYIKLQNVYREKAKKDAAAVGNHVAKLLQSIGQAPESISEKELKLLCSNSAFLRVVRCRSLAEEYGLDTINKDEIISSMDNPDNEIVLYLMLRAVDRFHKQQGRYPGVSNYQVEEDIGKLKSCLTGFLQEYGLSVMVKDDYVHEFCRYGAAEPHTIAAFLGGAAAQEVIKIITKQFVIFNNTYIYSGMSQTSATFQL

[11] = AUC in rat blood at 1 mg/kg, iv; assay type: ADME, organism-based; design: dose 1 mg/kg
[12] = Volume of distribution at steady state in rat blood at 1 mg/kg, iv; assay type: ADME, organism-based; conditions: read-out: Vdss
[13] = Apparent permeability across apical to basolateral side in human Caco2 cells; assay type: ADME, cell-based; conditions: Caco-2
[14] = Clearance in rat blood at 1 mg/kg, iv; assay type: ADME, organism-based; conditions: in vivo
[15] = Apparent permeability across basolateral to apical side in human Caco2 cells; assay type: ADME, cell-based; conditions: Caco-2
[16] = AUC in rat blood at 10 mg/kg, po; assay type: ADME, organism-based; design: dose 10 mg/kg
[17] = molecular target: Carbonic anhydrase 1 (Homo sapiens, UniProt P00915); experiment: Inhibition of human erythrocyte CA1 using fluorescein diacetate as substrate at […] by fluorometric esterase assay
Chain of Carbonic anhydrase 1 (P00915 whole entry): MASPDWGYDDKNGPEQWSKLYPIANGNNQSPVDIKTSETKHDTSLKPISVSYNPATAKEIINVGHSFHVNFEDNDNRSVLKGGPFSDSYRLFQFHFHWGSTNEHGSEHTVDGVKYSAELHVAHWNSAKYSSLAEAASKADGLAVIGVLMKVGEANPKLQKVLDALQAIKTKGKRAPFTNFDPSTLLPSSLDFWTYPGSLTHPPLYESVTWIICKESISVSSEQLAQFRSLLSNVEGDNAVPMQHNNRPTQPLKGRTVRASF

[18] = Lipophilicity, logD of compound at pH 7.4; assay type: physicochemical; conditions: buffer
[19] = Half life in rat blood at 1 mg/kg, iv; assay type: ADME, organism-based
[20] = Half life in rat plasma at 1 mg/kg, iv; assay type: ADME, organism-based
[21] = Volume of distribution at steady state in rat plasma at 1 mg/kg, iv; assay type: ADME, organism-based; conditions: read-out: Vdss
[22] = test system: HCT-116; experiment: Antitumor activity against human HCT116 cells xenografted in sc dosed NCr nude mouse assessed as tumor growth inhibition administered on day 1, 2, 8, 9, 15, […] and […] by vernier caliper method; assay type: functional, organism-based; conditions: dose 150.0 mg/kg, time 21.0 day
[23] = AUC in rat plasma at 1 mg/kg, iv; assay type: ADME, organism-based; design: dose 1 mg/kg
[24] = test system: HCT-116; experiment: Antitumor activity against human HCT-116 cells xenografted in Ncr/nude mouse assessed as tumor growth inhibition at 50 mg/kg, sc administered once daily for 21 days and measured twice weekly; assay type: functional, organism-based; conditions: time 21.0 day
How it was run: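 Female Ncr/nude mice carrying HCT-116 tumors (~200 mm3) were randomized, n = 8/group, with treatment from Day 1. Schedules were QD x21 (Days 1–21) or QD x3/week (three consecutive dosing days, four off). Tumor volume was measured twice weekly.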

[25] = molecular target: T2, SUMO-activating enzyme (Homo sapiens) (UniProt Q9UBE0+Q9UBT2); experiment: Inhibition of SAE in human HCT116 cells xenografted in NCr nude mouse assessed as improvement in SUMO-inhibitor adduct durability at 50 mg/kg, iv and measured up to 16 hrs by mass spectrometry; assay type: organism-based; conditions: HCT-116
How it was run: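 Single IV dose at t = 0 to female Ncr nude mice bearing HCT-116 tumors, n = 3 per time point. Tumors harvested 2, 4, 8 and 16 h post-injection. Read-out is the adduct/SAE ratio: quantity of SUMO-compound adduct over quantity of total SAE enzyme, both measured by mass spectrometry. Values are averaged per time point.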

[26] = test system: OCI-Ly10; experiment: Antitumor activity against human OCI-Ly10 cells xenografted in CB17 SCID mouse assessed as tumor growth inhibition at 50 mg/kg, sc mg/kg administered once daily for 21 days and measured twice weekly; assay type: functional, organism-based; conditions: time 21.0 day
How it was run: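 Female CB17 SCID mice carrying OCI-Ly10 tumors (~200 mm3) were randomized, n = 8/group, with treatment from Day 1. Schedules were QD x21 (Days 1–21) or QD x3/week (three consecutive dosing days, four off). Tumor volume was measured twice weekly.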

[27] = molecular target: T2, SUMO-activating enzyme (Homo sapiens); experiment: Inhibition of SAE in human HCT116 cells xenografted in NCr nude mouse assessed as reduction in SUMO2/3 protein conjugates at 50 mg/kg, iv and measured up to 16 hrs by immunohistochemistry analysis; assay type: organism-based; conditions: HCT-116
How it was run: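 HCT-116 tumors in female Ncr nude mice, n = 3 per time point, after a single IV dose at t = 0. SUMO2/3 conjugation in tumors measured by IHC at 2, 4, 8 and 16 h. Read-out is nuclei staining positive for SUMO2/3 conjugates over total nuclei, normalized to vehicle-treated animals (time = 0 h), expressed as percent inhibition.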

AUC [1]: 0.1 µM·h
clearance [2]: 85 mL/min/kg
bioavailability [7]: 6.9%
bioavailability [8]: 7.1%
pKa [9]: 3.6
IC50 [10]: 228 nM
AUC [11]: 19.1 µM·h
Vd [12]: 0.1 L/kg
Papp A→B [13]: 1.2 ×10⁻⁶ cm/s
clearance [14]: 1.67 mL/min/kg
Papp B→A [15]: 64 ×10⁻⁶ cm/s
AUC [16]: 10.8 µM·h
IC50 [17]: 50 nM
logD [18]: 2.6
half-life [19]: 1.2 h
half-life [20]: 0.9 h
Vd [21]: 5.1 L/kg
AUC [23]: 0.4 µM·h
SMILES: NS(=O)(=O)OC[C@H]1C[C@@H](Nc2ncncc2C(=O)c2ccn(Cc3cccc(Br)c3)n2)C[C@@H]1O
EC50 [3]: 90 nM
Activity [4]: Dose-Dependent Effect
Activity [5]: Dose-Dependent Effect
EC50 [6]: 55 nM
Activity [22]: Dose-Dependent Effect

SMILES: Cc1sc(C(=O)c2cncnc2N[C@@H]2C[C@H](COS(N)(=O)=O)[C@@H](O)C2)cc1C1OCCc2ccc(Cl)cc21 (stereo in doubt)
Activity [24]: Active
inhibition [25]: Active
Activity [26]: Active
inhibition [27]: Active
